The results in this text go back to publication PMC6699892 (Inorganic chemistry, 2019).

This data set is described as follows: Lipophilicity, modified shake flask octanol-water partition. In kind it is physicochemical. Conditions: chloride salts, 50 µM, 1-octanol/water, room temperature. In a few lines: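 1-Octanol and water were mutually pre-saturated by shaking for 24 h at room temperature. Test compound at 50 µM in water-saturated octanol was mixed with an equal volume of octanol-saturated water, hand-shaken 200 times and centrifuged (11,000 rpm, 2 min). Each layer was quantified by absorbance against standard curves.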

On to `[Cl][Ru][Cl].c1ccc(-c2ccccn2)nc1.c1ccc(-c2ccccn2)nc1.c1ccc(-c2ccccn2)nc1` [[Ru(bpy)3]Cl2, reference compound], for which the “Octanol-water partition coefficient (log Po/w)” value is given as less than −3.
